From publication PMC4894453 (Scientific Reports, 2014)
≈ marks a conversion by molar mass, not a printed value.

What was measured:
[1] = test system: Enterococcus faecalis ATCC 33186; assay: MIC, microbroth dilution, Enterococcus faecalis; assay type: cell-based; settings: Enterococcus faecalis, ATCC33186, read-out: MIC against Gram-positive bacteria, EF, Enterococcus faecalis ATCC 33186; Mueller-Hinton broth, 18–20 h
[2] = test system: Streptococcus pyogenes ATCC 700294; assay: MIC, microbroth dilution, Streptococcus pyogenes; assay type: cell-based; settings: Streptococcus pyogenes, ATCC700294, read-out: MIC against Gram-positive bacteria, SP
[3] = test system: Streptococcus pneumoniae R6; assay: MIC, microbroth dilution, Streptococcus pneumoniae; assay type: cell-based; settings: Streptococcus pneumoniae, R6, read-out: MIC against Gram-positive bacteria, SPn
How it was run: (§1)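 CLSI microbroth dilution in Mueller-Hinton broth. Test compound at final 200–0.1 μg/ml, diluted from 10 mg/ml DMSO stocks. Plates incubated 18–20 h. MIC is the lowest concentration preventing visible growth.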

[4] = test system: Bacillus anthracis sterne; assay: microbe, parasite or virus in culture; assay type: cell-based; settings: Bacillus anthracis, read-out: MIC against Gram-positive bacteria, BA
[5] = test system: Bacillus subtilis ATCC 23857; assay: MIC, microbroth dilution, Bacillus subtilis; assay type: cell-based; settings: Bacillus subtilis, ATCC23857, read-out: MIC against Gram-positive bacteria, BS
How it was run: as §1

[6] = test system: Clostridium difficile BAA 1803; assay: MIC, microbroth dilution, anaerobic, Clostridium difficile; assay type: cell-based; settings: Clostridioides difficile, BAA1803, 24 h, read-out: MIC against Gram-positive bacteria, CD, Clostridium difficile BAA 1803; Brain-heart infusion broth, 24 h, anaerobic
[7] = test system: methicillin-susceptible Staphylococcus aureus Newman; assay: MIC, microbroth dilution, MSSA; assay type: cell-based; settings: for MIC against Gram-positive bacteria, MSSA: S. aureus Newman, 18–20 h
How it was run: as §1

[8] = test system: methicillin-resistant Staphylococcus aureus N315; assay: MIC, microbroth dilution, MRSA; assay type: cell-based; settings: Staphylococcus aureus, MRSA, read-out: MIC against Gram-positive bacteria, MRSA
How it was run: as §1

[9] = test system: Vero cells (kidney epithelial cells; ATCC CCL-81); assay: Cytotoxicity, CellTiter-Glo viability; assay type: cell-based; settings: for Selectivity index: Cytotox IC50/MIC against methicillin-susceptible S. aureus Newman
How it was run: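 Vero kidney epithelial cells exposed 72 h to test compound (final 200–0.1 μg/ml in DMEM; diluted from 10 mg/ml DMSO stocks). Viability read by CellTiter-Glo luminescence. IC50 is the concentration giving 50% viability loss, from curve fitting. Selectivity index is the cytotoxic IC50 divided by the MIC against S. aureus Newman.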

[10] = test system: panel of clinical relevant Gram-positive pathogens; assay: MIC, statements over the Gram-positive panel; assay type: cell-based
S. aureus Newman = assay: Membrane potential by flow cytometry with DiOC2; assay type: cell-based, Staphylococcus aureus; settings: 10 μM, 30 min, DiOC2(3)
How it was run: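 Exponential-phase S. aureus Newman (OD600 ≈ 0.3, Mueller-Hinton II broth) treated with test compound at 100, 10 or 1 μM for 30 min at 37°C. Cells stained 5 min with 30 μM DiOC2(3) and run on flow cytometry (10,000 events, 488 nm excitation, green and red emission). Red/green fluorescence ratio histograms compared. CCCP was the positive control; at least two independent samples.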

| SMILES | MIC [1] [µg/mL] | MIC [2] [µg/mL] | MIC [3] [µg/mL] | MIC [4] [µg/mL] | MIC [5] [µg/mL] | MIC [6] [µg/mL] | MIC against Gram-positive bacteria, MSSA [7] [µg/mL] | fold improvement in activity over reutericyclin ([7]; S. aureus, strain not given) [fold] | MIC [8] [µg/mL] | Selectivity index [9] | MIC ([10]; read-out: MIC over the Gram-positive panel) [µg/mL] | dissipation of the membrane potential (S. aureus Newman) | fold less active than reutericyclin ([10]; Gram-positive panel (most bacteria)) [fold] | Cytotox IC50 ([9]; Vero kidney cells, 72 h, 50% reduction of viability) [µg/mL] | fold better activity than 3 throughout the panel ([10]; Gram-positive panel, compared to 3) [fold] |
| --- | --- | --- | --- | --- | --- | --- | --- | --- | --- | --- | --- | --- | --- | --- | --- |
| CCCCCCC/C=C/C(=O)N1C(=O)/C(=C(/C)O)C(=O)C1Cc1ccc(OC(C)(C)C)cc1 (stereo not drawn) [Compound 20, (Z)-5-(4-(tert-butoxy)benzyl)-1-((E)-dec-2-enoyl)-3-(1-hydroxyethylidene)pyrrolidine-2,4-dione] | 0.78 (≈ 1.71 µM) | 12.5 (≈ 27.4 µM) | 6.25 (≈ 13.7 µM) | 200 (≈ 439 µM) | 1.56 (≈ 3.42 µM) | 0.25 (≈ 0.549 µM) | <0.1 | > 4 | < 0.1 | >115 |  |  |  |  |  |
| CCCCCCC/C=C/C(=O)N1C(=O)/C(=C(\O)c2ccccc2)C(=O)C1CC(C)C (stereo not drawn) [Compound 7, (Z)-1-((E)-dec-2-enoyl)-3-(hydroxy(phenyl)methylene)-5-isobutylpyrrolidine-2,4-dione] | 0.39 (≈ 0.948 µM) | 12.5 (≈ 30.4 µM) | 12.5 (≈ 30.4 µM) | > 200 | 0.78 (≈ 1.9 µM) | 0.75 (≈ 1.82 µM) | <0.1 |  | < 0.1 | >125 | < 1 |  |  |  |  |
| CCCCCCC/C=C/C(=O)N1C(=O)/C(=C(/C)O)C(=O)C1CCCCN (stereo not drawn) [Compound 17, (Z)-5-(4-aminobutyl)-1-((E)-dec-2-enoyl)-3-(1-hydroxyethylidene)pyrrolidine-2,4-dione] | 50 (≈ 137 µM) | > 200 | > 200 | > 200 | > 200 | > 64 |  |  | 200 (≈ 549 µM) | 1 |  | reduced their ability to dissipate the membrane potential |  |  |  |
| CCCCCCC/C=C/C(=O)N1C(=O)/C(=C(\O)C2CCNCC2)C(=O)C1CC(C)C (stereo not drawn) [Compound 9, (Z)-1-((E)-dec-2-enoyl)-3-(hydroxy(piperidin-4-yl)methylene)-5-isobutylpyrrolidine-2,4-dione] | 50 (≈ 119 µM) | 100 (≈ 239 µM) | 50 (≈ 119 µM) | 12.5 (≈ 29.9 µM) | 12.5 (≈ 29.9 µM) | 8 (≈ 19.1 µM) |  |  | 50 (≈ 119 µM) | 2 |  | reduced their ability to dissipate the membrane potential |  |  |  |
| CCCCCCC/C=C/C(=O)N1C(=O)/C(=C(/C)O)C(=O)C1CO (stereo not drawn) [Compound 15, (Z)-1-((E)-dec-2-enoyl)-3-(1-hydroxyethylidene)-5-(hydroxymethyl)pyrrolidine-2,4-dione] | 100 (≈ 309 µM) | 50 (≈ 155 µM) | 100 (≈ 309 µM) | > 200 | 200 (≈ 618 µM) | 64 (≈ 198 µM) |  |  | > 200 | 1 |  |  |  |  |  |
| CCCCCCC/C=C/C(=O)N1C(=O)/C(=C(\O)c2ccc(OCOCCOC)cc2)C(=O)C1CC(C)C (stereo not drawn) [Compound 11, (Z)-1-((E)-dec-2-enoyl)-3-(hydroxy(4-((2-methoxyethoxy)methoxy)phenyl)methylene)-5-isobutylpyrrolidine-2,4-dione] | 0.78 (≈ 1.51 µM) | 25 (≈ 48.5 µM) | 12.5 (≈ 24.2 µM) | 0.2 (≈ 0.388 µM) | 1.56 (≈ 3.03 µM) | 0.25 (≈ 0.485 µM) |  |  | 0.2 (≈ 0.388 µM) | 25 |  |  |  |  |  |
| CCCCC(=O)N1C(=O)/C(=C(/C)O)C(=O)C1CC(C)C (stereo not drawn) [Compound 3, (Z)-3-(1-hydroxyethylidene)-5-isobutyl-1-pentanoylpyrrolidine-2,4-dione] | 50 (≈ 178 µM) | 12.5 (≈ 44.4 µM) | 6.25 (≈ 22.2 µM) | > 200 | 100 (≈ 355 µM) | 16 (≈ 56.9 µM) |  |  | 12.5 (≈ 44.4 µM) | 1 |  |  | ≥ 32 |  |  |
| CCCCCCC/C=C/C(=O)N1C(=O)/C(=C(\O)c2ccc(O)cc2)C(=O)C1CC(C)C (stereo not drawn) [Compound 12, (Z)-1-((E)-dec-2-enoyl)-3-(hydroxy(4-hydroxyphenyl)methylene)-5-isobutylpyrrolidine-2,4-dione] | 12.5 (≈ 29.2 µM) | 50 (≈ 117 µM) | 50 (≈ 117 µM) | 0.78 (≈ 1.82 µM) | 3.13 (≈ 7.32 µM) | 2 (≈ 4.68 µM) |  |  | 6.25 (≈ 14.6 µM) | 9 |  |  |  |  |  |
| CCCCCCC/C=C/C(=O)N1C(=O)/C(=C(\O)c2ccncc2)C(=O)C1CC(C)C (stereo not drawn) [Compound 8, (Z)-1-((E)-dec-2-enoyl)-3-(hydroxy(pyridin-4-yl)methylene)-5-isobutylpyrrolidine-2,4-dione] | 50 (≈ 121 µM) | 100 (≈ 242 µM) | 25 (≈ 60.6 µM) | 50 (≈ 121 µM) | 100 (≈ 242 µM) | 0.5 (≈ 1.21 µM) |  |  | 12.5 (≈ 30.3 µM) | 5 |  |  |  |  |  |
| N#CC(C#N)=NNc1cccc(Cl)c1 [CCCP, carbonyl cyanide m-chlorophenyl hydrazone, reference compound] |  |  |  |  |  |  |  |  |  |  |  | complete dissipation of the membrane potential |  |  |  |
| CCCCCCC/C=C/C(=O)N1C(=O)/C(=C(/C)O)C(=O)C1Cc1ccc(O)cc1 (stereo not drawn) [Compound 19, (Z)-1-((E)-dec-2-enoyl)-5-(4-hydroxybenzyl)-3-(1-hydroxyethylidene)pyrrolidine-2,4-dione] | 50 (≈ 125 µM) | 50 (≈ 125 µM) | 25 (≈ 62.6 µM) | 200 (≈ 501 µM) | 50 (≈ 125 µM) | 32 (≈ 80.1 µM) |  |  | 25 (≈ 62.6 µM) | 2 |  |  |  | 93.53 |  |
| CCCCCCC/C=C/C(=O)N1CC(=O)/C(=C(\C)O)C1=O [Compound 14, (Z)-1-((E)-dec-2-enoyl)-3-(1-hydroxyethylidene)pyrrolidine-2,4-dione] | 6.25 (≈ 21.3 µM) | 50 (≈ 170 µM) | 12.5 (≈ 42.6 µM) | 1.56 (≈ 5.32 µM) | 12.5 (≈ 42.6 µM) | 2 (≈ 6.82 µM) |  |  | 3.2 (≈ 10.9 µM) | 3 |  |  |  |  |  |
| C/C(O)=C1\C(=O)C(CC(C)C)N(C(=O)C=Cc2ccccc2)C1=O (stereo not drawn) [Compound 4, (Z)-1-cinnamoyl-3-(1-hydroxyethylidene)-5-isobutylpyrrolidine-2,4-dione] | 12.5 (≈ 38.2 µM) | 25 (≈ 76.4 µM) | 3.13 (≈ 9.56 µM) | > 200 | 25 (≈ 76.4 µM) | 8 (≈ 24.4 µM) |  |  | 1.6 (≈ 4.89 µM) | 2 |  |  |  |  | ≤ 8 |
| CCCCCCC/C=C/C(=O)N1C(=O)/C(=C(/C)O)C(=O)C1CCC(=O)O (stereo not drawn) [Compound 16, 3-((Z)-1-((E)-dec-2-enoyl)-4-(1-hydroxyethylidene)-3,5-dioxopyrrolidin-2-yl)propanoic acid] | 25 (≈ 68.4 µM) | 50 (≈ 137 µM) | 25 (≈ 68.4 µM) | > 200 | 50 (≈ 137 µM) | > 64 |  |  | > 200 | 1 |  |  |  |  |  |
